Entries after “also recorded” stand apart in the source; their conditions may differ.
Legend:
[1] = target: Bruton's tyrosine kinase (BTK) (Homo sapiens, UniProt Q06187); assay type: in vivo
Summary of the method: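 PBMCs isolated from blood drawn pre-dose and 2 hours post-dose on Cycle 1 Day 1 were analysed by western blot with anti-pBTK, anti-BTK and anti-β-actin antibodies. pBTK band intensity was quantified by imaging analyzer, normalised to β-actin, and expressed relative to the pre-dose Day 1 level (set as 100%).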

[2] = tested on: ABC‐DLBCL cell line, TMD8; conditions: cited from earlier work
[3] = B‐cell NHL, European phase I study; cited from earlier work
[4] = tested on: TMD8 transplanted mouse tumor model; conditions: cited from earlier work
[5] = tested on: relapsed/refractory B‐cell NHL and CLL; test: Efficacy; assay type: in vivo, human; conditions: for Partial response (VGPR or PR): includes lymphocytosis assessed as modified PR
Summary of the method: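 Open-label, multicenter, non-randomised study in Japanese adults (≥20 y) with relapsed/refractory B-cell NHL (DLBCL, MCL, FL, MZL, WM/LPL) or CLL/SLL. Oral test compound was given at 160, 320 or 480 mg QD, or 300 mg BID, until progression, unacceptable AEs or consent withdrawal. Best response was graded per International Workshop Criteria for NHL, WM and CLL. ORR was CR plus PR, including PR with residual lymphocytosis, with Clopper–Pearson 95% CIs. Analysis included all patients receiving ≥1 dose.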

[6] = DLBCL, 3 patients who received 300 mg BID

Sequence of Bruton's tyrosine kinase (BTK) (Q06187 whole entry): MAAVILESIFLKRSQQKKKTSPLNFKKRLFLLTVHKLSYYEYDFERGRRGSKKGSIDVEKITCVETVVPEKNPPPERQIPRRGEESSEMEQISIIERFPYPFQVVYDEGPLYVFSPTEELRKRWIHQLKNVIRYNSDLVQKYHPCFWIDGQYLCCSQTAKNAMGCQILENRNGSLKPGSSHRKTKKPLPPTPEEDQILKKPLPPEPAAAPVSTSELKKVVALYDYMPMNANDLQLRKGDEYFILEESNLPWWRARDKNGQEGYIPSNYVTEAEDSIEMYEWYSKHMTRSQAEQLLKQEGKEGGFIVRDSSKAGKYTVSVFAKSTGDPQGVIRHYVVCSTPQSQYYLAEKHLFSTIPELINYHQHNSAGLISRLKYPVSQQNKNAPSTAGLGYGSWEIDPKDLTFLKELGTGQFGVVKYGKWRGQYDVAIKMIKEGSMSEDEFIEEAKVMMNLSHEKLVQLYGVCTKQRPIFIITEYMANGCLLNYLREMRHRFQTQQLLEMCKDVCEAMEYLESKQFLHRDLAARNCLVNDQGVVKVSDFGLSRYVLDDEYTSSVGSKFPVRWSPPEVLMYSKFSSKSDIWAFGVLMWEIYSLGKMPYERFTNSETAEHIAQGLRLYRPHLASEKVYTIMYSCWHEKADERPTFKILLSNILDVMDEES

SMILES: CC#CC(=O)N1CC[C@@H](n2c(=O)n(-c3ccc(Oc4ccccc4)cc3)c3c(N)ncnc32)C1 [tirabrutinib]
- Expression level of pBTK in PBMC ([1]; 11 patients with confirmed basal pBTK expression, doses ≥160 mg QD): suppressed the expression level of pBTK in all 11 patients; also recorded: fully suppressed
- pBTK suppression ([1]; patients other than the CLL patient, 2 hours post–dose on Day 1 of Cycle 1): Complete suppression
- Cytostatic properties in vitro [2]: cytostatic properties
- Tolerability observed up to (dose) [3]: up to 480 mg once daily (QD)
- Cytostatic properties in vivo [4]: cytostatic properties
- Complete response (CR, CRu, CRi) ([5]; 160 mg QD N = 3): 1 (33.3) n (%)
- Overall response (CR, CRu, CRi, VGPR or PR) ([5]; 160 mg QD N = 3): 3 (100.0) n (%)
- Partial response (VGPR or PR) ([5]; 160 mg QD N = 3): 2 (66.7) n (%)
- Complete response (CR, CRu, CRi) ([5]; 300 mg BID N = 7): 3 (42.9) n (%)
- Overall response (CR, CRu, CRi, VGPR or PR) ([5]; 300 mg BID N = 7): 4 (57.1) n (%)
- Partial response (VGPR or PR) ([5]; 300 mg BID N = 7): 1 (14.3) n (%)
- Complete response (CR, CRu, CRi) ([5]; 320 mg QD N = 3): 2 (66.7) n (%)
- Overall response (CR, CRu, CRi, VGPR or PR) ([5]; 320 mg QD N = 3): 3 (100.0) n (%)
- Partial response (VGPR or PR) ([5]; 320 mg QD N = 3): 1 (33.3) n (%)
- Complete response (CR, CRu, CRi) ([5]; 480 mg QD N = 4): 0 (.0) n (%)
- Overall response (CR, CRu, CRi, VGPR or PR) ([5]; 480 mg QD N = 4): 3 (75.0) n (%)
- Partial response (VGPR or PR) ([5]; 480 mg QD N = 4): 3 (75.0) n (%)
- Median progression‐free survival ([5]; Cohort 3 (480 mg QD)): 109 days
- Median progression‐free survival ([5]; Cohorts 1, 2 and 4): not estimable
- Number of CR ([5]; DLBCL (5 patients)): 2
- Best overall response CR, number of patients [5, 6]: 2 patients
- Best overall response stable disease, number of patients [5, 6]: 1 patient
- Number of CR ([5]; FL (5 patients)): 1
- Number of CR ([5]; MCL (4 patients)): 3
- Complete response (CR, CRu, CRi) ([5]; Total N = 17): 6 (35.3) n (%)
- Overall response (CR, CRu, CRi, VGPR or PR) ([5]; Total N = 17): 13 (76.5) n (%)
- Partial response (VGPR or PR) ([5]; Total N = 17): 7 (41.2) n (%)
- Overall response rate (≥PR) ([5]; all patients (13/17)): 76.5%
- Patients with early response within 1 month after beginning of treatment ([5]; of 13 patients who achieved PR or more): 8 patients
